Results: ChEMBL document CHEMBL1145382, “Novel ergopeptides as dual ligands for adenosine and dopamine receptors” (J Med Chem, 2007)
The source made the active and inactive calls. The calls are words filed in the database; no cut-off is given here. Non-standard residues stand in square brackets, D forms with d. Residues, ends and D or L forms follow the SMILES beside them. Phe(4-NO2) = N[C@@H](Cc1ccc([N+](=O)[O-])cc1)C(=O)O; Phe(4-F) = N[C@@H](Cc1ccc(F)cc1)C(=O)O; hCha = N[C@@H](CCC1CCCCC1)C(=O)O

Legend:
[1] = target: D(1A) dopamine receptor (Homo sapiens) (UniProt P21728); assay: Displacement of [3H]SCH 23390 from dopamine D1 receptor in lamb striatum membrane at 50 uM after 1 hr; assay type: cell membranes; conditions: Ovis aries, target entry is the homologue from another species
D(1A) dopamine receptor (Homo sapiens), sequence (P21728 whole entry): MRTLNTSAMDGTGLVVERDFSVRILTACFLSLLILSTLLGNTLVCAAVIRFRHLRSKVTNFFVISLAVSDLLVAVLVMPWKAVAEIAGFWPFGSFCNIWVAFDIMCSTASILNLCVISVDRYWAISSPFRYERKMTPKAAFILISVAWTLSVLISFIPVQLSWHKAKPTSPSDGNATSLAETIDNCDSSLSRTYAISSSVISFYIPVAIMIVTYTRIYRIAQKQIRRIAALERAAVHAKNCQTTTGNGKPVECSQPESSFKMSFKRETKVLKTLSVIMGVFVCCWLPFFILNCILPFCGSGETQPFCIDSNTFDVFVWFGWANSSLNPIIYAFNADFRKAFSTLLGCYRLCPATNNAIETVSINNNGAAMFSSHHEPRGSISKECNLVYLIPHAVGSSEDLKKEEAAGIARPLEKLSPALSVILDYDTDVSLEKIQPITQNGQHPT
Summary of the method: (§1)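 Single-concentration screen at 50 µM ergopeptide on lamb striatal membranes (0.5 mg protein/mL), 22 °C, 50 mM Tris-HCl pH 7.4. Radioligands: [3H]SCH 23390 1.2 nM (D1), [3H]YM 09151-2 0.9 nM (D2), [3H]R-PIA 2.2 nM (A1, with MgCl2 and ADA), [3H]CGS 21680 20.1 nM (A2A, with MgCl2 and ADA). Specific binding displaced, after filtration and scintillation counting.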

[2] = target: D(2) dopamine receptor (Homo sapiens) (UniProt P14416); assay: Agonist activity at dopamine D2 receptor in SH-SY5Y cells assessed as inhibition of forskolin-activated intracellular cAMP production at 50 uM; assay type: functional, cell-based
D(2) dopamine receptor (Homo sapiens), sequence (P14416 whole entry): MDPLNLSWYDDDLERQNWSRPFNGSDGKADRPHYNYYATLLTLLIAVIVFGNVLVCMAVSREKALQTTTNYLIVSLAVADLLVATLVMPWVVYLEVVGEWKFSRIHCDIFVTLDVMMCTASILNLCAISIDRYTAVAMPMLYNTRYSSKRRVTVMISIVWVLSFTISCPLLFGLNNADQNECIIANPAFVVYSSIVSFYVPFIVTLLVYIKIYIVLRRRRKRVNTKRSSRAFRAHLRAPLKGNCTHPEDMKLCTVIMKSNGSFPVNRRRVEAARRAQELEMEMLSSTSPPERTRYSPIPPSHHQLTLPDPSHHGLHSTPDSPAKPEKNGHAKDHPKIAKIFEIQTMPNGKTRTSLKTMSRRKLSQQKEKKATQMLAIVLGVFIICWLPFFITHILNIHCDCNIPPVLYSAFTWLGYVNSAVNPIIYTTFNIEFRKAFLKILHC
Summary of the method: (§2)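 SH-SY5Y cells expressing human D2LR, preincubated 5-10 min at 22 °C with 5 µM ZM to block A2AR. Then 50 µM zardaverine, 10 µM forskolin, and 50 µM ergopeptide, with or without 150 nM quinpirole or 50 µM raclopride. 35 min total. cAMP by enzyme immunoassay. Three to six determinations, t test.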

[3] = target: T1, Adenosine receptor A2a (Homo sapiens, UniProt P29274); assay: Displacement of [3H]CGS 21680 from adenosine A2A receptor in lamb striatum membrane at 50 uM after 2 hrs; assay type: cell membranes; conditions: Ovis aries, target entry is the homologue from another species; summary of the method: as §1
T1 sequence (P29274 whole entry): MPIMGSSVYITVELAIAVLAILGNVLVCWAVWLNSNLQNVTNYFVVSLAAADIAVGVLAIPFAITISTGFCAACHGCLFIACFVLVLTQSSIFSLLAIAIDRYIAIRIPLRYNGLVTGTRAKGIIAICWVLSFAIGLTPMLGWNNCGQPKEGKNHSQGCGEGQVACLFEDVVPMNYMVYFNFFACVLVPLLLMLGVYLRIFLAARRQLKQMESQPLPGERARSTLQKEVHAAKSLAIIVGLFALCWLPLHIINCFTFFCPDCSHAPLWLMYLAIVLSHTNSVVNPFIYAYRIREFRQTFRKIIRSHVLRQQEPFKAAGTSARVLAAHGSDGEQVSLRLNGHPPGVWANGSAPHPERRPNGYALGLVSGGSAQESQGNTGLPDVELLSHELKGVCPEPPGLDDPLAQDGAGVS

[4] = target: D(1A) dopamine receptor (Homo sapiens) (UniProt P21728); assay: Agonist activity at dopamine D1 receptor transfected in mouse L(tk-) cells assessed as stimulation of cAMP levels; assay type: functional, cell-based
Summary of the method: (§3)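 Mouse Ltk- fibroblasts cotransfected with human A1R and D1R, serum-starved 12-16 h. In HBSS with 50 µM zardaverine, then 50 µM ergopeptide, with or without 20 nM SKF or 50 µM SCH. 35 min total incubation. cAMP by competitive enzyme immunoassay. Three to six determinations, t test.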

[5] = target: T2, Adenosine receptor A1 (Homo sapiens) (UniProt P30542); assay: Displacement of [3H]R-PIA from adenosine A1 receptor in lamb striatum membrane at 50 uM after 1 hr; assay type: cell membranes; conditions: Ovis aries, target entry is the homologue from another species; summary of the method: as §1
T2 sequence (whole entry): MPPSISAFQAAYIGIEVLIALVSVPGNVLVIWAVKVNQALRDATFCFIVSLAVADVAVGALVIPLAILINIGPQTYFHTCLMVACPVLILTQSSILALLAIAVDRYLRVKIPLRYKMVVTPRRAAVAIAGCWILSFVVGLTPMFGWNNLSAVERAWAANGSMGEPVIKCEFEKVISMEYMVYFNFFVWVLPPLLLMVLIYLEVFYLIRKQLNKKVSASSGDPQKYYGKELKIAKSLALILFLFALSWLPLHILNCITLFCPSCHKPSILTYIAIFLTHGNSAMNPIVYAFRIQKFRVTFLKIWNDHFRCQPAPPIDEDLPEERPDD

[6] = target: T2, Adenosine receptor A1 (Homo sapiens); assay: Agonist activity at adenosine A1 receptor transfected in mouse L(tk-) cells assessed as decrease in forskolin-induced cAMP levels; assay type: functional, cell-based
Summary of the method: (§4)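 Mouse Ltk- fibroblasts cotransfected with human A1R and D1R, preincubated 5-10 min at 22 °C with 50 µM SCH to block D1R. Then 50 µM zardaverine, 10 µM forskolin, and 50 µM ergopeptide, with or without 20 nM R-PIA or 50 µM DPCPX. 35 min total. cAMP by enzyme immunoassay. Three to six determinations.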

[7] = target: D(1A) dopamine receptor (Homo sapiens) (UniProt P21728); assay: Antagonist activity at dopamine D1 receptor transfected in mouse L(tk-) cells assessed as inhibition of SKF-induced stimulation of forskolin-induced cAMP levels; assay type: functional, cell-based; summary of the method: as §3
[8] = target: D(2) dopamine receptor (Homo sapiens) (UniProt P14416); assay: Displacement of [3H]YM 09151-2 from dopamine D2 receptor in lamb striatum membrane at 50 uM after 2 hrs; assay type: cell membranes; conditions: Ovis aries, target entry is the homologue from another species; summary of the method: as §1
[9] = target: T1, Adenosine receptor A2a; assay: Agonist activity at adenosine A2A receptor in SH-SY5Y cells assessed as CGS-induced intracellular cAMP production at 50 uM; assay type: functional, cell-based
Summary of the method: (§5)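 SH-SY5Y neuroblastoma cells, endogenous A2AR, stably carrying human D2LR. Serum-starved 12-16 h, in HBSS with 50 µM zardaverine for 10 min, then 50 µM ergopeptide, alone or with the A2AR agonist CGS. 35 min total incubation. cAMP by competitive enzyme immunoassay. Three to six determinations, Student's t test.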

[10] = target: T2, Adenosine receptor A1 (Homo sapiens); assay: Antagonist activity at adenosine A1 receptor transfected in mouse L(tk-) cells assessed as inhibition of R-PIA-induced decrease in forskolin-induced cAMP levels; assay type: functional, cell-based; summary of the method: as §4
[11] = target: T1, Adenosine receptor A2a; assay: Antagonist activity at adenosine A2A receptor in SH-SY5Y cells assessed as CGS-induced intracellular cAMP production at 50 uM; assay type: functional, cell-based; summary of the method: as §5
[12] = target: D(2) dopamine receptor (Homo sapiens) (UniProt P14416); assay: Antagonist activity at dopamine D2 receptor in SH-SY5Y cells assessed as effect on forskolin-activated intracellular cAMP production at 50 uM; assay type: functional, cell-based; summary of the method: as §2
[13] = target: T1, Adenosine receptor A2a; assay: Displacement of [3H]CGS 21680 from adenosine A2A receptor in lamb striatum membrane after 2 hrs; assay type: cell membranes, Ovis aries; conditions: target entry is the homologue from another species
Summary of the method: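 Lamb striatal membranes (0.5 mg protein/mL), 22 °C, 50 mM Tris-HCl pH 7.4, with increasing ergopeptide concentrations. Conditions per receptor: D1 1.2 nM [3H]SCH 23390, 1 mM dopamine nonspecific. D2 0.9 nM [3H]YM 09151-2, 100 µM raclopride nonspecific. A1 2.2 nM [3H]R-PIA, 10 mM MgCl2, 0.2 U/mL ADA, 50 µM R-PIA nonspecific. A2A 20.1 nM [3H]CGS 21680, 10 mM MgCl2, 2 U/mL ADA, 1 mM CGS 21680 nonspecific. Filtration, scintillation counting. KD by nonlinear one- or two-site fit. Three to six determinations.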

| Compound | Activity [1] | Activity [2] | Activity [3] | Activity [4] | Activity [5] | Activity [6] | Activity [7] | Activity [8] | Activity [9] | Activity [10] | Activity [11] | Activity [12] | Kd [13] |
| --- | --- | --- | --- | --- | --- | --- | --- | --- | --- | --- | --- | --- | --- |
| CN1C[C@H](C(=O)N[C@@H](Cc2ccc([N+](=O)[O-])cc2)C(=O)N[C@@H](CCC2CCCCC2)C(=O)N2CCCC(C(N)=O)C2)C=C2c3cccc4[nH]cc(c34)C[C@H]21 (stereo partly specified) | < 40% | Active | < 40% | Active | < 40% | inactive | inactive | < 40% | inactive | Active | – | – | – |
| CN1C[C@H](C(N)=O)C=C2c3cccc4[nH]cc(c34)C[C@H]21 | < 40% | – | < 40% | – | < 40% | – | – | < 40% | – | – | – | – | – |
| CC(C)[C@H](NC(=O)[C@H]1C=C2c3cccc4[nH]cc(c34)C[C@H]2N(C)C1)C(=O)N[C@@H](Cc1ccc([N+](=O)[O-])cc1)C(=O)N1CCC[C@H]1C(N)=O | < 40% | Active | < 40% | Active | < 40% | inactive | inactive | < 40% | inactive | Active | Active | – | – |
| CC(=O)N[C@@H](Cc1ccc([N+](=O)[O-])cc1)C(=O)N[C@@H](CCC1CCCCC1)C(=O)N1CCCC(C(N)=O)C1 (stereo partly specified) | < 40% | – | < 40% | – | < 40% | – | – | < 40% | – | – | – | – | – |
| CC(=O)N[C@H](C(=O)N[C@@H](CCC1CCCCC1)C(=O)N1CCCC(C(N)=O)C1)C(C)C (stereo partly specified) | < 40% | – | < 40% | – | < 40% | – | – | < 40% | – | – | – | – | – |
| CC(C)[C@H](NC(=O)[C@@H]1C=C2c3cccc4[nH]cc(c34)C[C@H]2N(C)C1)C(=O)N[C@@H](Cc1ccc(F)cc1)C(=O)N1CCC[C@H]1C(N)=O | < 40% | – | < 40% | Active | < 40% | inactive | inactive | < 40% | inactive | Active | – | Active | – |
| CC(=O)N[C@H](C(=O)N[C@@H](Cc1ccc(F)cc1)C(=O)N1CCC[C@H]1C(N)=O)C(C)C (Ac-Val-[Phe(4-F)]-Pro-NH2) | < 40% | – | < 40% | – | < 40% | – | – | < 40% | – | – | – | – | – |
| CN1C[C@H](C(=O)N[C@@H](CCC2CCCCC2)C(=O)N[C@@H](Cc2ccc(F)cc2)C(=O)N2CCC[C@H]2C(N)=O)C=C2c3cccc4[nH]cc(c34)C[C@H]21 | < 40% | Active | < 40% | Active | < 40% | inactive | inactive | < 40% | inactive | Active | – | – | 33 µM |
| CC(C)[C@H](NC(=O)[C@H](CCC1CCCCC1)NC(=O)[C@@H]1C=C2c3cccc4[nH]cc(c34)C[C@H]2N(C)C1)C(=O)N1CCC[C@H]1C(N)=O | < 40% | Active | < 40% | Active | < 40% | inactive | inactive | < 40% | inactive | Active | Active | – | – |
| CC(=O)N[C@@H](CCC1CCCCC1)C(=O)N[C@@H](Cc1ccc(F)cc1)C(=O)N1CCC[C@H]1C(N)=O (Ac-[hCha]-[Phe(4-F)]-Pro-NH2) | < 40% | – | < 40% | – | < 40% | – | – | < 40% | – | – | – | – | – |
| CC(C)[C@H](NC(=O)[C@@H]1C=C2c3cccc4[nH]cc(c34)C[C@H]2N(C)C1)C(=O)N[C@@H](Cc1ccc([N+](=O)[O-])cc1)C(=O)N1CCC[C@H]1C(N)=O | < 40% | Active | < 40% | Active | < 40% | inactive | inactive | < 40% | inactive | Active | Active | – | – |
| CN1C[C@H](C(=O)N[C@@H](Cc2ccc([N+](=O)[O-])cc2)C(=O)N[C@@H](Cc2ccc(F)cc2)C(=O)N2CCCC(C(N)=O)C2)C=C2c3cccc4[nH]cc(c34)C[C@H]21 (stereo partly specified) | < 40% | Active | < 40% | Active | < 40% | inactive | inactive | < 40% | inactive | Active | Active | – | – |
| CC(=O)N[C@@H](Cc1ccc([N+](=O)[O-])cc1)C(=O)N[C@@H](Cc1ccc(F)cc1)C(=O)N1CCCC(C(N)=O)C1 (stereo partly specified) | < 40% | – | < 40% | – | < 40% | – | – | < 40% | – | – | – | – | – |
| CC(C)[C@H](NC(=O)[C@H](Cc1ccc([N+](=O)[O-])cc1)NC(=O)[C@@H]1C=C2c3cccc4[nH]cc(c34)C[C@H]2N(C)C1)C(=O)N1c2ccccc2C[C@H]1C(N)=O | < 40% | Active | < 40% | Active | < 40% | inactive | inactive | < 40% | inactive | Active | – | – | – |
| CC(=O)N[C@H](C(=O)N[C@@H](Cc1ccc([N+](=O)[O-])cc1)C(=O)N1CCC[C@H]1C(N)=O)C(C)C (Ac-Val-[Phe(4-NO2)]-Pro-NH2) | < 40% | – | < 40% | – | < 40% | – | – | < 40% | – | – | – | – | – |
| CC(=O)N[C@H](C(=O)N[C@@H](CCC1CCCCC1)C(=O)N1c2ccccc2C[C@H]1C(N)=O)C(C)C | < 40% | – | < 40% | – | < 40% | – | – | < 40% | – | – | – | – | – |
| CC(C)[C@H](NC(=O)[C@@H]1C=C2c3cccc4[nH]cc(c34)C[C@H]2N(C)C1)C(=O)N[C@@H](CCC1CCCCC1)C(=O)N1c2ccccc2C[C@H]1C(N)=O | < 40% | – | < 40% | Active | < 40% | inactive | inactive | < 40% | inactive | Active | – | Active | 25 µM |
| CC(=O)N[C@@H](CCC1CCCCC1)C(=O)N[C@H](C(=O)N1CCC[C@H]1C(N)=O)C(C)C (Ac-[hCha]-Val-Pro-NH2) | < 40% | – | < 40% | – | < 40% | – | – | < 40% | – | – | – | – | – |
| CC(=O)N[C@@H](Cc1ccc([N+](=O)[O-])cc1)C(=O)N[C@H](C(=O)N1c2ccccc2C[C@H]1C(N)=O)C(C)C | < 40% | – | < 40% | – | < 40% | – | – | < 40% | – | – | – | – | – |
